Assay results: ChEMBL document CHEMBL4513216, “Probing the Open Global Health Chemical Diversity Library for Multistage-Active Starting Points for Next-Generation Antimalarials” (ACS Infect Dis, 2020)

experiment: Toxicity liver stage against HepG2, at 10uM; format: cell-based; design: test concentration 10 uM, cell line HepG2-A16-CD81EGFP; settings: human, HepG2-A16-CD81EGFP cells; read-out: INHIBITION
Outline: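 Uninfected HepG2-A16-CD81EGFP cells, 3 × 10^3 per well, 1536-well, plated on prespotted compound at 10 μM final, parasite-free screening media added to match infected plates; puromycin 10 μM positive, DMSO 0.5% negative; run in parallel with 48 h PbLuc assay at 37 °C, 5% CO2; viability by CellTiter-Glo luminescence, normalized to controls.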

SMILES	cytotoxicity at 10 µM
COC(=O)c1cccc2nc([C@H]3CCN(C4CCN(C)CC4)C3)oc12	-3.54%
CNC(=O)c1ccccc1-c1ccc(S(C)(=O)=O)cc1	-2.07%
CCOC(=O)CNC(=O)C1OC(c2ccccc2)=NN1C(C)=O (configuration not stated)	0.53%
Cc1c(-c2ccccc2)nc2c(c(C)c(C)n2CCN(C)C)c1N	24.6%
COc1ccccc1CNc1c(N2CCN(C(C)=O)CC2)c(=O)c1=O	-0.707%
COCCNC(=O)c1cc(-c2ccc3c(c2)CCO3)n[nH]1	0.843%
CC(=O)N1CCCc2sc(C(=O)NC3CC3)nc21	-132%
CS(=O)(=O)N[C@H]1COC[C@@H]2CN(Cc3ccco3)C[C@@H]21	9.12%
O=C(NCC1CC1)C1CN(Cc2cccs2)Cc2ccnn2C1 (configuration not stated)	-3.94%
CC(C)n1[nH]c(=O)c2c1NC(=O)CC2c1ccncc1 (configuration not stated)	-4.66%
O=C(Cn1nc2c(cc1=O)CCCC2)N[C@@H](C(=O)O)c1ccccc1	5.76%
CC(=O)c1cccc(NC(=O)COc2c(C)n(C)ccc2=O)c1	2.45%
O=C(CSC1=NS(=O)(=O)c2cc(F)ccc2N1)c1ccc(Cl)cc1	10.3%
CS(=O)(=O)N1Cc2nccn2CC(Cn2ncccc2=O)C1 (configuration not stated)	-2.04%
Cc1csc([C@@H]2C[C@@H]3CCN(C(=O)c4ccnnc4)C[C@H]3O2)n1	4.49%
Cn1cc(Br)c(C(=O)NCCCn2cc(Cl)cn2)n1	-1.49%
Cc1noc(C)c1-c1nc(C2CCCN(CCC(N)=O)C2)ccc1CO (configuration not stated)	-2.66%
CCS(=O)(=O)N1C[C@@H](O)[C@H](Oc2cccc(F)c2)C1	-3.65%
CS(=O)(=O)N1C[C@@H](O)[C@H](N2CCN(c3ccccc3)CC2)C1	20.3%
CC(=O)N1CCC(C(=O)N2CCCC(Cc3cccc(C)n3)C2)CC1 (configuration not stated)	-18.6%
Cc1ccc(=O)n(CC2(O)CCN(Cc3c(F)cccc3F)CC2)n1	-17.6%

SMILES	cytotoxicity at 10 µM
CCOCCSc1nnc(Cc2ccccc2F)o1	8.45%
Cc1cncc(NCc2ccccc2N2CCOCC2)c1	6.02%
COc1ccc(NC(=O)c2cccc(OC)c2OC)cc1	18.5%
Cc1ccc(OCCN(C)S(=O)(=O)N2CCOCC2)cc1	0.651%
COc1cccc(COCC(=O)NC2CCN(CC(N)=O)CC2)c1	-8.47%
CNC(=O)C1CCCCN1C(=O)c1csc(-c2ccc(C)o2)n1 (configuration not stated)	7.55%
Cc1ccc(F)c2c1N(C(=O)Cc1c(C)nn(C)c1C)CCC2	12.7%
CNC(=O)Cc1noc(-c2cc3c(s2)CCC(C)C3)n1 (configuration not stated)	4.75%
O=C(NC1CCS(=O)(=O)C1)c1ccccc1SCc1cscn1 (configuration not stated)	-1.53%
CCC(CNC(=O)CCn1cncn1)N1CCc2ccccc2C1 (configuration not stated)	-137%
CC1CN(C(=O)Nc2cc(C(F)(F)F)c[nH]c2=O)CC(C)(C)O1 (configuration not stated)	8.96%
CCc1ccc(S(=O)(=O)N2CCCn3ncnc32)s1	-0.908%
COc1ccc2c(c1)CCCC2CC(=O)O (configuration not stated)	-2.74%
O=C(c1ccc(CN2CC(n3cccn3)C2)cc1)N1CCCC1	9.56%
Cn1ccnc1CN1CCN(c2ncnc3ccsc23)CC1	-7.95%
Cn1cnc(S(=O)(=O)Nc2cc(C(N)=O)ccc2Cl)c1	3.86%
COC(=O)N1CCC(Nc2ccc(Cl)c(C#N)n2)C1 (configuration not stated)	-3.44%
CNC(=O)CN1CCC(NC2CSCCc3ccccc32)CC1 (configuration not stated)	-4.28%
COc1cc(C2(C(=O)NCCn3ccnc3)CCCC2)ccc1C	8%
CC(=O)NCCNC(=O)c1cccc(Cn2nc(C)cc2C)c1	-10.3%
CC(C)c1nn(C)c(N2CCOCC2)c1CNCc1nncn1C	5.59%

SMILES	cytotoxicity at 10 µM
CCC(Nc1nnnn1-c1ccccc1)C(=O)Nc1ccccc1C (configuration not stated)	-13.1%
CCc1cc(CNC(=O)N2Cc3ccccc3N(C)CC2C)on1 (configuration not stated)	4.38%
CCNC(=O)CN1CCCN(C(=O)C2CCCc3[nH]ncc32)CC1 (configuration not stated)	4%
CCCC(C)C(=O)NCc1cn2cc(Br)ccc2n1 (configuration not stated)	-6.6%
N#Cc1cccc(C(=O)NC2CCc3c(ccc(=O)n3CC3CC3)C2)c1 (configuration not stated)	0.908%
C[C@H]1C[C@H]2CN(C(=O)CCc3ccccc3)CC[C@H]2O1	-75.6%
CCC(CO)N(Cc1cccc(O)c1)Cc1ccccc1C (configuration not stated)	-8.22%
O=C1[C@@H]2C[C@H](O)CCN2C(=O)CN1CCSc1ccccn1	-2.96%
COc1cnc(N2C[C@@H](CN3CCOCC3)C[C@H](CO)C2)nc1	-6.16%
CN(C)CC1(O)CCCN(c2noc(-c3ccccc3)n2)CC1 (configuration not stated)	0.0264%
Cc1nnsc1C(=O)N1CCCC(c2nccn2Cc2cscn2)C1 (configuration not stated)	2.62%
O=C(c1cccc(C2CCNC2)c1)N1CCC(c2ccncc2)CC1 (configuration not stated)	-1.12%
CCN(CC)C(=O)Cn1cc(-c2nc(-c3ccccc3C)no2)nn1	-2.46%
CC(C)(CNC(=O)c1ccco1)CNC(=O)c1ccco1	-3.97%
O=C(COc1cccc(Cl)c1)N1CCOCC(O)(CN2CCCC2)C1 (configuration not stated)	-4.68%
COc1nccnc1-c1cccc(-c2ccn(CC3COCCO3)n2)c1 (configuration not stated)	-3.65%
Cc1nc(C(=O)N2CCC(c3nnc(Cn4ccnc4)n3C)CC2)cs1	-127%
Cc1ccc(CN2C[C@@H](C(=O)O)[C@H](c3ccccn3)C2)o1	-3.88%
CC(=O)c1cn(CC(=O)N2CCCC(O)(CO)C2)c2ccccc12 (configuration not stated)	-4.87%
NC1CCCc2c1cnn2-c1cc(F)cc(F)c1 (configuration not stated)	6.54%
O=C(NCCc1cccnc1)c1cn(CCN2CCNCC2)nn1	-7.82%

SMILES	cytotoxicity at 10 µM
Cc1nc(C)c(CC(=O)N2C[C@@H](C(=O)O)[C@H](c3ccncc3)C2)s1	-127%
CCN1CCCC1CNC(=O)c1cc(COc2cccc(F)c2)[nH]n1 (configuration not stated)	-5.96%
Cc1ccccc1CSc1nc(N)cc(N2CCOC(C(N)=O)C2)n1 (configuration not stated)	5.27%
Cc1oc(C(=O)O)cc1S(=O)(=O)Nc1ccc(Br)cc1Cl	-5.09%
O=C(c1cc2c(s1)CCC2)N1CCCC1Cn1cccn1 (configuration not stated)	-3.12%
CC(C)c1nc(C2CCCN(C(=O)CCCn3ccnc3)C2)no1 (configuration not stated)	-17.2%
O=C(CCc1ccccc1)N1CC(n2cncn2)C1	-15.7%
CN(C)c1cc(CNC(=O)c2ccccc2S(C)(=O)=O)ccn1	-10.7%
CS(=O)(=O)c1cccc(C(N)c2ccccc2)c1 (configuration not stated)	-19.3%
Cc1csc(N2CCN(C(=O)NCCNc3ncccn3)CC2)n1	-18.8%
CCOCC(O)CN1CCN(C(=O)C2CCCC2)CC1 (configuration not stated)	-13%
Cc1ccc(N2CCCC(NCc3cccs3)C2)nn1 (configuration not stated)	-33%
Cc1ccc(N2CCCC(NCc3ccc4c(c3)OCCO4)C2)nn1 (configuration not stated)	-20.1%
CC1CN(c2ccc(CNC(=O)c3ccn(C)c(=O)c3)cn2)CCO1 (configuration not stated)	2.82%
CC(C)n1ccnc1CN1CCCN(C(=O)COC2CCCC2)CC1	-0.602%
O=c1n(CCSCc2ccccc2F)nc2ccccn12	0.168%
CNC(=O)[C@@H](C1CC1)N1CCC[C@H]1C(=O)NCC(C)C	-2.45%
Cc1ncsc1CN1C[C@H](OCc2ccncc2)[C@H]2OCCC[C@H]21	-139%
Cc1oc(C(C)C)cc1C(=O)N1C[C@@H]2CC[C@H]1CN(S(=O)(=O)N(C)C)C2	-127%
